pEC50, pIC50: −log10 of the molar value.
Experiments:
[1] = Fraction unbound in rat plasma after 4 hrs by equilibrium dialysis method; format: ADME, cell-free
[2] = Intrinsic clearance in human liver microsomes at 1 uM preincubated for 5 mins followed by NADPH addition measured up to 45 mins by LC-MS/MS analysis; format: ADME, Microsome; conditions: read-out: CLH
Procedure, shortened: (§1)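 Intrinsic and predicted hepatic clearance derived from liver microsome incubations.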

[3] = Clearance in rat administered as iv cassette dose; format: ADME, organism-based; conditions: in vivo
Procedure, shortened: (§2)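 IV cassette in male Sprague-Dawley rats (~300 g, n = 1 per experiment), cannulated in carotid artery and jugular vein and acclimated about one week. Plasma clearance, Vss, t1/2 and MRT were derived.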

[4] = Fraction unbound in human plasma after 4 hrs by equilibrium dialysis method; format: ADME, cell-free
[5] = Intrinsic clearance in rat liver microsomes at 1 uM preincubated for 5 mins followed by NADPH addition measured up to 45 mins by LC-MS/MS analysis; format: ADME, Microsome; conditions: read-out: CLH; procedure, shortened: as §1
[6] = target: Metabotropic glutamate receptor 4 (Rattus norvegicus) (UniProt P31423); test: Positive allosteric modulation of rat mGlu4 receptor expressed in HEK cells co-expressing GIRK1/2 assessed as increase in glutamate-induced thallium flux preincubated for 140 secs followed by glutamate addition and measured after 2.5 mins by FluoZin-2-AM dye based fluorescence assay relative to control; format: cell-based
Procedure, shortened: (§3)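 HEK cells co-expressing rat mGlu4 and GIRK1/2 were loaded for 1 h at room temperature with FluoZin-2 AM (330 nM final) in HBSS/20 mM HEPES pH 7.4. Compound was incubated 140 s, then thallium buffer with or without agonist was added. Reading continued for 2.5 min at room temperature. Potency was fitted by four-parameter logistic.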

[7] = target: T1, Cytochrome P450 1A2 (Homo sapiens, UniProt P05177); test: Inhibition of CYP1A2 in human liver microsomes using phenacetin as substrate preincubated for 15 mins followed by substrate addition and measured after 8 mins by LC-MS/MS analysis; format: ADME
T1 sequence (P05177 whole entry): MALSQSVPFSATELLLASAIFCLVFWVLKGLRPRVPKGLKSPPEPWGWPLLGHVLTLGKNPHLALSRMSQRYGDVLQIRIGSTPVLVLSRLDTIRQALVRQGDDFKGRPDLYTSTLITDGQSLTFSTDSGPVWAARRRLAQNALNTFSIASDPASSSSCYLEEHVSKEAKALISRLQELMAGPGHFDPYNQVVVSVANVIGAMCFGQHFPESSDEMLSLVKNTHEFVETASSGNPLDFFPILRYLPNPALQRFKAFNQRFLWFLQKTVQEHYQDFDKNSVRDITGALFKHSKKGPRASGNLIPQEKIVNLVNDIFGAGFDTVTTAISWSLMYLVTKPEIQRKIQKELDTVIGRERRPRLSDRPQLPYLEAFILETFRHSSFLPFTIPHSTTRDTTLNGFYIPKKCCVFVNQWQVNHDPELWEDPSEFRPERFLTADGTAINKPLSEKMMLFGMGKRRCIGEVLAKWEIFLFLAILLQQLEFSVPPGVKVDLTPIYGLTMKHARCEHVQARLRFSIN
Procedure, shortened: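 IC50 for CYP1A2 inhibition determined in human liver microsomes using specific probe substrate-metabolite pairs.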

[8] = target: T2, Metabotropic glutamate receptor 4 (Homo sapiens, UniProt Q14833); test: Positive allosteric modulation of human mGlu4 receptor expressed in CHO cells co-expressing Gqi5 assessed as increase in glutamate-induced calcium mobilization preincubated for 142 secs followed by EC20 glutamate addition and subsequent EC80 glutamate addition after 147 secs by Fluo-4-AM dye based fluorescence assay; format: functional, cell-based
Procedure, shortened: (§4)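 CHO cells expressing human mGlu4 and Gqi5, plated at 30,000 cells/well and grown overnight at 37 °C, 5% CO2. Cells were loaded with 1 μM Fluo-4 AM for 45 min at 37 °C in HBSS/20 mM HEPES/2.5 mM probenecid. Compounds were run as 10-point, 1:3 dilution series. After 142 s, EC20 glutamate was added; 147 s later, EC80 glutamate. Fluorescence was normalized to the maximal glutamate response. EC50 and %Glu Max were fitted by four-parameter logistic, with maximum normalized to PHCCC.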

[9] = target: T2, Metabotropic glutamate receptor 4; test: Positive allosteric modulation of human mGlu4 receptor expressed in CHO cells co-expressing Gqi5 assessed as increase in glutamate-induced calcium mobilization preincubated for 142 secs followed by EC20 glutamate addition and measured after 147 secs by Fluo-4-AM dye based fluorescence assay relative to control; format: functional, cell-based; procedure, shortened: as §4
[10] = Half life in rat administered as iv cassette dose; format: ADME, organism-based; conditions: in vivo; procedure, shortened: as §2
[11] = target: Metabotropic glutamate receptor 4 (Rattus norvegicus, UniProt P31423); test: Positive allosteric modulation of rat mGlu4 receptor expressed in HEK cells co-expressing GIRK1/2 assessed as increase in glutamate-induced thallium flux preincubated for 140 secs followed by glutamate addition and measured after 2.5 mins by FluoZin-2-AM dye based fluorescence assay; format: cell-based; procedure, shortened: as §3
[12] = MRT in rat administered as iv cassette dose; format: ADME, organism-based; conditions: in vivo; procedure, shortened: as §2
[13] = Volume of distribution at steady state in rat administered as iv cassette dose; format: ADME, organism-based; conditions: in vivo, read-out: Vdss; procedure, shortened: as §2
[14] = target: T3, AhR (read out as CYP1A2 induction) (Homo sapiens, UniProt P35869); test: Activation of AhR (unknown origin) assessed as CYP1A2 induction relative to control; format: ADME
T3 sequence (P35869 whole entry): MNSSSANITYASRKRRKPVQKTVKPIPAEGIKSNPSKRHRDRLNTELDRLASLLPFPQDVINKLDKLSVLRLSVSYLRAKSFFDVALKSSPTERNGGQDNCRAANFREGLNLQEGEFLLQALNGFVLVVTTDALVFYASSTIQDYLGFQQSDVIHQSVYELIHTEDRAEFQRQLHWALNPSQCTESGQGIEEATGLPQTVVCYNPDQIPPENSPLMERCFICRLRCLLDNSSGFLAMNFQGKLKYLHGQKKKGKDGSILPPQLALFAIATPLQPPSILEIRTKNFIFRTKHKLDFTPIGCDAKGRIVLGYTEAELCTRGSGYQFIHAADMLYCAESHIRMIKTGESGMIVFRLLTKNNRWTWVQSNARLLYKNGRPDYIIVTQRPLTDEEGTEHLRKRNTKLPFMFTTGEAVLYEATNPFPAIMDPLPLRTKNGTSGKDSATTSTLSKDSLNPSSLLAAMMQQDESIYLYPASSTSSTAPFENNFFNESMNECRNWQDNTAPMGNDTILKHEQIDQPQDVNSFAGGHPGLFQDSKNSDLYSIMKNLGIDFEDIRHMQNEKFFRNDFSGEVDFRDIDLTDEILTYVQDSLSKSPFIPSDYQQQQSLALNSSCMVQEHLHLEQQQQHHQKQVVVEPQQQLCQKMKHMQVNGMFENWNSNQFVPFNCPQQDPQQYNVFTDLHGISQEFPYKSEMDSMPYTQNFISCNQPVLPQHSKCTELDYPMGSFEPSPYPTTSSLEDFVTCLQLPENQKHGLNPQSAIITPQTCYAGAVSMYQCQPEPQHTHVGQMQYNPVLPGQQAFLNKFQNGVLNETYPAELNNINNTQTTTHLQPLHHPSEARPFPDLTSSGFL

[15] = Brain to plasma partition coefficient, Kp of the compound in rat administered as iv cassette dose; format: ADME, organism-based; conditions: brain, BLD = below limit of detection
Procedure, shortened: (§5)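 Cassette dosing in male Sprague-Dawley rats (~300 g, n = 1 per experiment), with carotid artery and jugular vein catheters. Animals acclimated about one week with food and water ad libitum. Plasma (ng/mL) and brain (ng/g) levels were measured and Kp calculated.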

[16] = Plasma concentration in rat administered as iv cassette dose; format: ADME, organism-based; conditions: in vivo; procedure, shortened: as §5
[17] = Drug uptake in rat brain administered as iv cassette dose; format: ADME, organism-based; conditions: in vivo, BLD = below limit of detection; procedure, shortened: as §5

T2 sequence (Q14833 whole entry): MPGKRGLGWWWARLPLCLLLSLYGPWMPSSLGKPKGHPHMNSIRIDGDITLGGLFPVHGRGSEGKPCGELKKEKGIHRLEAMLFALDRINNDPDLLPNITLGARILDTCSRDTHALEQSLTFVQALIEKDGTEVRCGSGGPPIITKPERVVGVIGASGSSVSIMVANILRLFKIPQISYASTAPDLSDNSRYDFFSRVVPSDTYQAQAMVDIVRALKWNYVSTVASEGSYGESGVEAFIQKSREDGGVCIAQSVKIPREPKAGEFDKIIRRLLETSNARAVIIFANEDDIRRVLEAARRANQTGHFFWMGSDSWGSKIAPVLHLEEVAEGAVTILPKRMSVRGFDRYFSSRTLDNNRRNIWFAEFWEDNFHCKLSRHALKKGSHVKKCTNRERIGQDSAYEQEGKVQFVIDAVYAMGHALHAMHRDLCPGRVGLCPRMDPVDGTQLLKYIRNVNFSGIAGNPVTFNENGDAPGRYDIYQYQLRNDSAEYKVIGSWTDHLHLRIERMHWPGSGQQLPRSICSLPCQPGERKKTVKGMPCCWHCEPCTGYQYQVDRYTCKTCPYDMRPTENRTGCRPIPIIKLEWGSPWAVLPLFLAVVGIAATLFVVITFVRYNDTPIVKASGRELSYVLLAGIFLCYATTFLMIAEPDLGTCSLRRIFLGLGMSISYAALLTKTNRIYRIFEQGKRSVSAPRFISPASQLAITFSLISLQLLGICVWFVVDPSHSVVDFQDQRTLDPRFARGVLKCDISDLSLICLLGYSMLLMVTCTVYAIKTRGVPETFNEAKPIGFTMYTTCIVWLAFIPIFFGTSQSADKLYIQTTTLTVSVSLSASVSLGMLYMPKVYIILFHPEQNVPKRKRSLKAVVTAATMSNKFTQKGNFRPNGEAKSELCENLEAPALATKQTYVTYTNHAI
Metabotropic glutamate receptor 4 (Rattus norvegicus), sequence (P31423 whole entry): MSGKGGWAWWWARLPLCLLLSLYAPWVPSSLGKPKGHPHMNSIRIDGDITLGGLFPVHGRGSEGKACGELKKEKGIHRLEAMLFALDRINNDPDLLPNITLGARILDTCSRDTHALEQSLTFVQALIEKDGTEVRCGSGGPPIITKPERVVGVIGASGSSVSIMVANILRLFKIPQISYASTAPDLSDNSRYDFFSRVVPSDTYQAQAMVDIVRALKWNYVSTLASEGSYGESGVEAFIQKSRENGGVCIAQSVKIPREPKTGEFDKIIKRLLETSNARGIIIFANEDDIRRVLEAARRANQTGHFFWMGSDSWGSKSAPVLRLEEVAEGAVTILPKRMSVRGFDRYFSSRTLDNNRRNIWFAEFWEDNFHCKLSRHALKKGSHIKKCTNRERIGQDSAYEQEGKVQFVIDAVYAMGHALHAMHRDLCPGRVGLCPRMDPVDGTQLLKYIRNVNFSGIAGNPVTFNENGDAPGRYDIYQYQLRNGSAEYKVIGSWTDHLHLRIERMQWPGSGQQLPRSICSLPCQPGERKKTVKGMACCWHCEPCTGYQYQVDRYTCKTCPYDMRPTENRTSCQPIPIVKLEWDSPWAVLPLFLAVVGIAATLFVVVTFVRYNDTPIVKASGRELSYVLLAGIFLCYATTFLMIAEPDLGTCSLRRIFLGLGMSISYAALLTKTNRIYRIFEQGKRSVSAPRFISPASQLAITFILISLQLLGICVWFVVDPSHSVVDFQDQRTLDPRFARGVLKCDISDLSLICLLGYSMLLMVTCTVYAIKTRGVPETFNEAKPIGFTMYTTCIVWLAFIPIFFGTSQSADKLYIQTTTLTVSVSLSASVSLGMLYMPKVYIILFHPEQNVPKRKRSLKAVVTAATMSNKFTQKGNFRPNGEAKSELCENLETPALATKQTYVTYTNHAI
Metabotropic glutamate receptor 4 (Rattus norvegicus, UniProt P31423), sequence (P31423 whole entry): as above

Row | SMILES | fraction unbound at 4 h [1] | CLint scaled at 1 µM [2] [mL/min/kg] | clearance [3] [mL/min/kg] | fraction unbound at 4 h [4] | CLint scaled at 1 µM [5] [mL/min/kg] | %max [6] [%] | pIC50 [7] | pEC50 [8] | %max [9] [%] | half-life [10] [min] | pEC50 [11] | MRT [12] [min] | Vd [13] [L/kg] | Emax [14] [%] | Kp [15] | Cp [16] [ng/mL] | Drug uptake [17]
1 | c1cnc2c(Nc3ccc4c(C5CCCC5)noc4c3)n[nH]c2c1 | 0.007 | 30.7 | 62.1 | 0.01 | 398 | 97.9 | 5.92 | 6.14 | 87.6 | 100 | 6.17 |  |  |  |  |  | 
2 | Cc1noc2c(F)cc(Nc3n[nH]c4ncccc34)cc12 | 0.033 | 50.2 | 30.5 | 0.028 | 110 | 114 | > 7.00 | 6.91 | 74.7 | 34.7 | 6.77 | 38 | 1.2 | > 50 |  |  | 
3 | Cc1noc2ccc(Nc3n[nH]c4ncccc34)cc12 | 0.079 | 81.4 | 38 | 0.066 | 30.1 | 108 | 6.15 | 6.64 | 81.9 | 107 | 6.68 | 60.6 | 2.5 | > 50 |  |  | 
4 | Cc1noc2c(F)cc(Nc3n[nH]c4cccnc34)cc12 | 0.05 | 31.1 | 81.1 | 0.029 | 66.4 | 114 | > 7.00 | 6.56 | 77.7 | 31.2 | 7.28 | 38.4 | 3.1 | > 50 |  |  | 
5 | Cc1noc2ccc(Nc3n[nH]c4nccnc34)cc12 | 0.064 | 114 | 24.3 | 0.066 | 3 | 127 | 6.70 | 6.86 | 85.4 | 28.6 | 7.19 | 37.2 | 0.9 | > 50 |  |  | 
6 | Cc1noc2ccc(Nc3n[nH]c4cccnc34)cc12 | 0.058 | 14.8 |  | 0.062 | 31.8 | 105 | > 7.00 | 7.12 | 91 |  | 7.02 |  |  |  |  |  | 
7 | CC(C)(C)Cc1noc2cc(Nc3n[nH]c4cccnc34)ccc12 | 0.022 | 7.3 | 43.2 | 0.016 | 86.9 | 84.8 | 5.96 | 5.89 | 68.9 | 79.9 | 6.27 |  |  |  |  |  | 
8 | CC(F)(F)c1noc2cc(Nc3n[nH]c4cccnc34)ccc12 | 0.017 | 24.6 | 27.8 | 0.003 | 11 | 83.8 | 6.30 | 6.17 | 58.8 | 90.8 | 5.80 |  |  |  |  |  | 
9 | CN(C(=O)c1nsc2cc(Nc3n[nH]c4cccnc34)ccc12)C1CC(F)(F)C1 | < 0.001 | 298 |  | 0.006 | 2940 |  |  | 7.17 | 76.7 |  |  |  |  |  | Bld | 511 | Bld
10 | Cc1noc2ccc(Nc3n[nH]c4cc(F)cnc34)cc12 | 0.076 | 24.2 | 64.6 | 0.054 | 33.4 | 111 | > 7.00 | 5.80 | 80.6 | 54.8 | 6.91 | 31.6 | 2 | > 50 |  |  | 

Reference: ChEMBL document CHEMBL4308847, “Discovery, Structure-Activity Relationship, and Biological Characterization of a Novel Series of 6-((1 H-Pyrazolo[4,3- b]pyridin-3-yl)amino)-benzo[ d]isothiazole-3-carboxamides as Positive Allosteric Modulators of the Metabotropic Glutamate Receptor 4 (mGlu4)” (J Med Chem, 2018)
